Rows were chosen to be rich in hits. Some 3.5% of all compounds tested hit in one or more screens of this group.
RGS4 act = RGS4 potentiators or activators, primary screen, cell-based, HEK293 M3R inducible RGS4, calcium flux | AID 463111, 2010 | carbachol calcium flux Fluo4; active compounds read low | B-score at 10 µM | 0.92% of 310,000 active;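 active means B-score of the integrated calcium signal more than 4 SD below the library mean, with starting fluorescence not abnormally high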;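 further: negative B-score means reduced calcium response which marks RGS4 activation or potentiation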
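Detection: kinetic calcium fluorescence imaging with Fluo4-AM dye, 2 µM / Material: HEK293 cells with stable M3R and inducible RGS4 / Schedule: recording 10 s baseline at 1 Hz, 100 s post-agonist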
MrgX1 antag = antagonists of human MrgX1 receptor, primary screen, HEK293 cells, Fluo-4 calcium flux; AID 588676, 2011; B-score at 10 µM; 1.3% of 310,000 active; Mas-related G-protein coupled receptor member X1 (Homo sapiens), Q96LB2; BAM8-22 antagonism; active compounds read low;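 active means calcium-response B-score plate-corrected more than 3 library SD below zero, starting fluorescence within 5 deviations, no agonist response on first addition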;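 further: peak minus trough fluorescence over baseline after final BAM8-22 challenge near maximal dose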
Target sequence (Q96LB2 whole entry, looked up): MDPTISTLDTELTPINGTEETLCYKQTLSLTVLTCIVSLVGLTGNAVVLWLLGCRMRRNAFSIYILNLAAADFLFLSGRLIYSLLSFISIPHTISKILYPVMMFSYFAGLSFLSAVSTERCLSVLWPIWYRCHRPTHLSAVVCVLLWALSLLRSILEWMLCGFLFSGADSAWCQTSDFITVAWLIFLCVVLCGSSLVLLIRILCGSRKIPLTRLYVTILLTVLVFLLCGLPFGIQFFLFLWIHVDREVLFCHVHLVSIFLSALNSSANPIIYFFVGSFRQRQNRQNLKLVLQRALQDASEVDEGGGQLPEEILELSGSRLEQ
MrgX1 PAM = positive allosteric modulators of MrgX1, primary screen, HEK293 cells, Fluo-4 calcium flux; Mas-related G-protein coupled receptor member X1 (Homo sapiens), Q96LB2; FDSS; active compounds read high; B-score at 10 µM; 0.63% of 310,000 active; AID 588675, 2011;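 active means plate-corrected calcium response at least 3 library SD above typical, normal starting fluorescence, not activating the receptor alone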;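 further: compound read alongside a low EC10 to EC30 dose of BAM8-22 agonist; peak minus trough fluorescence over baseline measured at the second addition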
MrgX1 ag = agonists of human MrgX1 receptor, primary screen, HEK293 cells, Fluo-4 calcium flux | Mas-related G-protein coupled receptor member X1 (Homo sapiens), Q96LB2 | B-score at 10 µM | AID 588627, 2011 | 0.44% of 310,000 active | Fluo-4 calcium fluorescence, agonist mode; active compounds read high;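 active means calcium response B-score plate-corrected fluorescence ratio at least 3 library SD, with starting fluorescence B-score inside 5 SD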
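Material – MrgX1-expressing HEK293 cells · Input – 15,000 cells seeded per well · Dosing – compound as first of three additions · Times – overnight seeding, then 1 h dark dye loading · Measured by – kinetic Fluo-4 NW fluorescence of intracellular calcium · Read-out – B-scored fluorescence response ratio · Benchmarks – positive and negative control wells on each plate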
RGS4 block = RGS4 inhibitors, primary screen, cell-based, HEK293 M3R inducible RGS4, calcium flux; Regulator of G-protein signaling 4 (Homo sapiens), P49798; Fluo-4 calcium flux; active compounds read high; triggered by carbachol at its EC20; B-score at 10 µM; 0.45% of 310,000 active; AID 463165, 2010;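 active means B-score, a plate-corrected calcium signal, over three deviations above library mean, with baseline fluorescence within five deviations of library mean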;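 further: RGS4 expression induced by doxycycline in cells with stable M3 receptor; B-score is computed from the integrated fluorescence ratio over baseline after carbachol; higher B-score means a larger calcium signal and so more RGS4 inhibition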
RGS4 inh valid = enhanced carbachol calcium response, M3R/RGS4 cells, RGS4 inhibitor project, cell-based, validation screen, HEK293 M3R/RGS4, calcium flux; shares compounds with RGS4 block; carbachol calcium Fluo-4 fluorescence; carbachol added at its EC20; 0 = buffer wells, 100 = carbachol control; calcium response, % at 10 µM; 65% of 1,700 active;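 active means duplicate-averaged calcium response above the buffer-only control mean plus 5 SD of those controls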;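 further: integrated fluorescence ratio F max minus min over baseline F0; higher response in RGS4-induced cells means RGS4 inhibition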
M3R Ca ctr = carbachol calcium response in non-induced M3R cells, confirmation, counter-screen for RGS4 inhibitor project, cell-based, HEK293 M3R; shares compounds with RGS4 block; carbachol calcium Fluo-4; submaximal (EC20) carbachol stimulus; buffer wells 0%, carbachol control wells 100%; activity (percent), % at 10 µM; 20% of 1,900 active; AID 493000, 2010; call rule not given here;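 further: RGS4 induction absent so cells express M3R without RGS4; higher means more calcium signal and flags a non-specific hit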
RGS4 inh ctr2 = second counter-screen for RGS4 inhibitors: non-induced cells without carbachol. shares compounds with RGS4 block. HEK293 M3R/RGS4 non-induced, Fluo-4 calcium, no carbachol; normalised: buffer wells 0%, carbachol wells 100%. calcium response (agonist-mode artifact), % at 10 µM. 22% of 1,900 active;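 active means duplicate-averaged calcium rise in uninduced cells above buffer wells' mean plus 5 SD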
Large screens that a line does not name were inactive (follow-up assays come after a bar, where shown).

Cc1ccc2[nH]c(=O)c(C(c3nnnn3C(C)(C)C)N(Cc3ccco3)CC3CCCO3)cc2c1 (stereo not given)	none | RGS4 inh valid inactive | M3R Ca ctr inactive | RGS4 inh ctr2 inactive
Cc1cc(Cl)n2c(nc3cc(F)c(F)cc32)c1C#N	RGS4 block 7.5 (no result: MrgX1 antag, MrgX1 PAM, MrgX1 ag) | RGS4 inh valid 13% | M3R Ca ctr inactive | RGS4 inh ctr2 9.5%
O=C(NCCc1csc(-c2cccnc2)n1)c1ccc(Cl)cc1	none
O=C(c1nnsc1S(=O)c1ccc(Cl)cc1)N1CCOCC1 (stereo not given)	RGS4 block 7.1 (no result: MrgX1 antag, MrgX1 PAM, MrgX1 ag) | RGS4 inh valid 31% | M3R Ca ctr inactive | RGS4 inh ctr2 24%
CCOc1cccc(-c2c(C(=O)N/N=C/c3ccc(C)s3)nnn2-c2nonc2N)c1	none | M3R Ca ctr inactive | RGS4 inh ctr2 inactive
CCCCn1c(SCC(=O)NC2CC2)nnc1-c1ccncc1	none
COc1ccc(NC2CC(=O)N(c3cc([N+](=O)[O-])ccc3C)C2=O)cc1 (stereo not given)	none
CCOC(=O)[C@@H]1[C@H]2COc3ccccc3[C@H]2N2C(=O)N(c3ccc(C)cc3)C(=O)[C@]12C	none | RGS4 inh valid inactive | M3R Ca ctr inactive | RGS4 inh ctr2 inactive
Clc1cccc(COn2c(-c3ccc(Cl)cc3Cl)nc3ncccc32)c1	none
Cn1c(=O)c(C(=O)NCCCc2ccccc2)c(O)c2ccccc21	none
O=C(O)CCCN1C(=O)/C(=C\c2ccco2)SC1=S	none (no result: MrgX1 antag, MrgX1 PAM, MrgX1 ag)
CCOc1ccc(C2CC(c3cccc(Cl)c3)n3nc(N)nc3N2)cc1 (stereo not given)	none
c1coc(C2=Nc3cccc4cccc(c34)N2)c1	RGS4 block 13 | RGS4 inh valid 30% | M3R Ca ctr inactive | RGS4 inh ctr2 inactive
CN(Cc1cccs1)C(=O)CCc1c[nH]c2ccccc12	none
O=c1cc(-c2ccc(Cl)cc2)nc(N2CCN(c3ccccc3)CC2)[nH]1	RGS4 block 9.74 | RGS4 inh valid inactive | M3R Ca ctr 32.0% | RGS4 inh ctr2 inactive
Cc1ccc(C)c(N2CCN(C(=O)Cn3c(=O)oc4cc(S(=O)(=O)N5CCCC5)ccc43)CC2)c1	none
Cc1ccc(-c2noc(CNC(=O)c3ccc4c(c3)OCO4)n2)cc1	none
COCCCN1CCN(C2Cc3ccccc3Sc3ccc(Cl)cc32)CC1 (stereo not given)	none
COc1ccc(S(=O)(=O)NCC(c2ccc3c(c2)OCO3)N2CCN(c3ccccc3)CC2)cc1 (stereo not given)	none
Cc1ccc(C(=O)N2CCN(c3ncccn3)CC2)cc1S(=O)(=O)N1CCCCC1	none
O=C(NCCO)C(=O)Nc1cc2c3c(c1)CCN3C(=O)CC2	none
